{"data": "Measured values of several laboratories", "observed": "cell growth or viability", "note": "Protocols differ between the studies behind these lines."}
{"Compound": "C=CC(=O)N1CCC[C@@H](n2nc(-c3ccc(Oc4ccccc4)cc3)c3c(N)ncnc32)C1", "cell line": "U-937", "method": "ATP luminescence", "time": "72 h", "endpoint": "GI50", "result": "6.4 µM"}
{"Compound": "Oc1ccc(Nc2nc(-c3ccc(Cl)cc3)cs2)cc1", "cell line": "UACC-903", "method": "MTS", "time": "48 h", "endpoint": "IC50", "result": "59.1 µM"}
{"Compound": "COC(=O)COc1cccc(NC(=O)C2(c3cccc(C)c3)CC2)c1", "cell line": "U-937", "method": "ATP luminescence", "time": "72 h", "endpoint": "GI50", "result": "> 200 µM"}
{"Compound": "Cc1cc(=O)oc2ccc(-c3cc(-c4cccc(Cl)c4)nc(N)n3)c(O)c12", "cell line": "KB", "method": "MTT", "concentration": "32 µg/mL", "time": "72 h", "endpoint": "inhibition", "result": "16%"}
{"Compound": "COC(=O)COc1ccc(NC(=O)C2(c3ccc(F)cc3)CC2)cc1", "cell line": "U-937", "method": "ATP luminescence", "time": "72 h", "endpoint": "GI50", "result": "5.9 µM"}
{"Compound": "C=CC(=O)N1CCC[C@@H](n2nc(-c3ccc(Oc4ccccc4)cc3)c3c(N)ncnc32)C1", "cell line": "MINO", "method": "ATP luminescence", "time": "72 h", "endpoint": "GI50", "result": "6.31 µM"}
{"Compound": "COC(=O)COc1ccc(NC(=O)C2(c3cccc(C)c3)CC2)c(C)c1", "cell line": "U-937", "method": "ATP luminescence", "time": "72 h", "endpoint": "GI50", "result": "6.8 µM"}
{"Compound": "C=CC(=O)N1CCN(c2nc(=O)n(-c3c(C)ccnc3C(C)C)c3nc(-c4c(O)cccc4F)c(F)cc23)[C@@H](C)C1", "cell line": "LS-513", "time": "5 days", "endpoint": "EC50", "result": "> 10 µM"}
{"Compound": "Cc1cc(=O)oc2ccc(-c3cc(-c4ccccc4)nc(N)n3)c(O)c12", "cell line": "KB", "method": "MTT", "concentration": "8 µg/mL", "time": "72 h", "endpoint": "inhibition", "result": "0%"}
{"Compound": "COc1cc(-c2ccc(-c3ccc(C(=N)N)nc3)s2)cc(OC)c1OC", "cell line": "IGROV-1", "method": "SRB", "endpoint": "GI50", "result": "2.63 µM"}
{"Compound": "COc1ccc(-c2cc(-c3ccc4oc(=O)cc(C)c4c3O)nc(N)n2)cc1", "cell line": "KB", "method": "MTT", "concentration": "128 µg/mL", "time": "72 h", "endpoint": "inhibition", "result": "28%"}
{"Compound": "COC(=O)COc1ccc(NC(=O)C2(c3ccccc3)CC2)cc1Br", "cell line": "U-937", "method": "ATP luminescence", "time": "72 h", "endpoint": "GI50", "result": "6.1 µM"}
{"Compound": "Cc1cc(=O)oc2ccc(-c3cc(-c4ccc(Br)cc4)nc(N)n3)c(O)c12", "cell line": "KB", "method": "MTT", "concentration": "2 µg/mL", "time": "72 h", "endpoint": "inhibition", "result": "0%"}
{"Compound": "COc1cc(Nc2nccc(-c3cnn4nc(OC)ccc34)n2)cc(C(F)(F)F)c1", "cell line": "SNU1", "method": "ATP luminescence", "endpoint": "IC50", "result": "0.19 µM"}
